Consider three molecules from PMC11600146 (JACS Au, 2024).

Values after ≈ are worked out from the molar mass of the structure shown. “Also recorded” adds a separate entry of the source.

Data set [1] deals with K. pneumoniae 10031. As to the kind of experiment: Time-kill kinetics. In kind it is cell-based.
Another data set deals with T1, E. coli LpxH (Escherichia coli, UniProt P43341).
T1 sequence (P43341 1-240): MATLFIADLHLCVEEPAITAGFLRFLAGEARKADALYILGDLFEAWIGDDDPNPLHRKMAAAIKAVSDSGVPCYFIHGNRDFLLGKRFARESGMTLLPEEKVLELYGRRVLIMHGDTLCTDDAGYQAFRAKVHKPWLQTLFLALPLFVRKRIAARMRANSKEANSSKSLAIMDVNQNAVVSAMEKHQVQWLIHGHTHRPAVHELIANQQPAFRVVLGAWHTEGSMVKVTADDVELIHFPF
In words: LpxE-coupled LpxH activity assay. In kind it is biochemical. In short, it runs like this:
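LpxE-coupled assay with GB1-E. coli LpxH-His10 (10 ng/mL in 2× enzyme/inhibitor mix; 0.5 ng/mL final for two analogs, with a longer time course). Mixes were preincubated 10 min at 37 °C and quenched with EDTA, then LpxE 30 min, malachite green, A620. Run in triplicate. IC50 fitted; Ki from competitive equation, KM 61.7 μM.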

Another data set deals with T2, K. pneumoniae LpxH (Klebsiella pneumoniae, UniProt A6T5R0).
T2 sequence (A6T5R0 1-240): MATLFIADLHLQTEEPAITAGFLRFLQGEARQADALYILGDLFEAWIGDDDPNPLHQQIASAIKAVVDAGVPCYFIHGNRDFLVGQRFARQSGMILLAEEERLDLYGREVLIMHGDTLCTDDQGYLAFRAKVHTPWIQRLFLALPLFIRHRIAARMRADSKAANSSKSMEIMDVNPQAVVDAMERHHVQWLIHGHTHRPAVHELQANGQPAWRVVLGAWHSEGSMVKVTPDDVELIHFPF
In words: LpxE-coupled LpxH activity assay. It is filed as biochemical. The method, boiled down: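 LpxE-coupled assay with GB1-K. pneumoniae LpxH-His10, 10 ng/mL final (1 ng/mL for two analogs, with an extended time course), 100 μM UDP-DAGn. Buffer: Tris-HCl pH 8.0, BSA, Triton X-100, 1 mM MnCl2, DTT, 10% DMSO. Reaction at 37 °C; time-point aliquots quenched with 5 mM EDTA, then A. aeolicus LpxE 5 μg/mL for 30 min, formic acid, malachite green, A620. Triplicates. IC50 from dose–response fit; Ki = IC50/(1+[S]/KM), KM 68.1 μM.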

Data set [2] relates to E. coli 25922. In words: MIC assay, broth microdilution. It is filed as cell-based. As to conditions: Escherichia coli, 25922, 22 h, read-out: E. coli 25922 MIC (μg/mL).
A further data set has as its system HEK293 cells. In words: In vitro cytotoxicity, CellTiter-Glo 2.0 cell viability assay. It is filed as cell-based. On the technique in general: In ATP-based viability assays light output follows the ATP content of the culture.
Data set [3] has as its system K. pneumoniae 10031. As to the kind of experiment: Spontaneous resistance development. It is filed as cell-based. In short, it runs like this:
(§1)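 Five to six colonies per strain, from antibiotic-free LB agar, grown to OD 1 and concentrated tenfold. […] Colonies repassaged on fresh 8× MIC plates for 48 h, counted and sequenced. Frequency is resistant growth divided by initial inoculum density.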

A further data set concerns HepG2 cells. As to the kind of experiment: In vitro cytotoxicity, CellTiter-Glo 2.0 cell viability assay. It is filed as cell-based. As to conditions: HepG2, 100 μM (63 μg/mL), 24 h.
In data set [4] the test system is E. coli 25922. As to the kind of experiment: Spontaneous resistance development. It is filed as cell-based. The method, boiled down: as §1
The subject of data set [5] is K. pneumoniae 10031. As to the kind of experiment: MIC assay, broth microdilution. To be noted: Klebsiella pneumoniae, 10031, 22 h, read-out: K. pneumoniae 10031 MIC (μg/mL). It is filed as cell-based. The method, boiled down:
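Broth microdilution adapted from NCCLS methods. Overnight cultures were diluted to OD600 0.006 in cation-adjusted Mueller–Hinton medium with 7% DMSO and incubated with a range of test compound concentrations at 37 °C for 22 h. MTT (5 mg/mL) was added for 3 h, solubilized with 2-propanol, and read as the absorbance difference at 570 and 690 nm. MIC was the lowest concentration with readings within 4-fold of bacteria-free wells.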
On the technique in general: Broth dilution looks for growth in wells or tubes with falling amounts of substance.

Regarding `CN(c1ccccc1C(=O)Nc1ccc(S(=O)(=O)N2CCN(c3cc(C(F)(F)F)cc(Cl)n3)CC2)cc1)S(C)(=O)=O` [JH-LPH-107], the “type of antibiotic action” value with K. pneumoniae 10031 [1] (time-kill, regrowth prevented up to 24 h at or above the MIC) is recorded as “bactericidal”. In the data set with K. pneumoniae 10031 [1] (within 6 h, at or above the MIC), the “reduction of bacterial viability” value was more than 1000 fold. Besides, the concentration for half-maximal inhibition (IC50) on E. coli LpxH and on K. pneumoniae LpxH was 0.13 nM throughout. The MIC in the data set with E. coli 25922 [2] amounted to 0.31 µg/mL (≈ 0.49 µM). Moreover, the “cytotoxicity (cell viability)” value was “did not cause any significant cytotoxicity; also recorded: no significant cytotoxicity” in the data set with HEK293 cells (HEK293, 100 μM (63 μg/mL), 24 h) and “did not cause any significant cytotoxicity; also recorded: no significant cytotoxicity” in the data set on HepG2 cells. This molecule had a safety index in the data set with HEK293 cells (no cytotoxicity at 63 μg/mL in HEK293 or HepG2 versus MICs 0.31 and 0.04 μg/mL) of more than 100 fold. The “Rate of spontaneous resistance mutations @4× MIC” value is reported as 2.0 × 10^-9 in the data set on K. pneumoniae 10031 [3] (K. pneumoniae 10031, 4× MIC) and 2.5 × 10^-9 in the data set on E. coli 25922 [4] (E. coli 25922, 4× MIC). Besides, the “Rate of spontaneous resistance mutations @8× MIC” value in the data set on K. pneumoniae 10031 [3] (K. pneumoniae 10031, 8× MIC) is 9.1 × 10^-10; in the data set on E. coli 25922 [4] (E. coli 25922, 8× MIC) it was 1.4 × 10^-9.
`CC(=O)N1CCc2cc(S(=O)(=O)N3CCN(c4nccc(C(F)(F)F)n4)CC3)ccc21` [JH-LPH-93]: the MIC in the data set with K. pneumoniae 10031 [5] stood at 1.3 µg/mL (≈ 2.85 µM). In addition, the IC50 (commonly the midpoint of a concentration-inhibition curve) at K. pneumoniae LpxH worked out at 100 nM.
On to `CC(=O)N1CCc2cc(S(=O)(=O)N3CCN(c4cc(C(F)(F)F)cc(Cl)n4)CC3)ccc21` [JH-LPH-92], for which the MIC with K. pneumoniae 10031 [5] was 0.08 µg/mL (≈ 0.164 µM); in the data set on E. coli 25922 [2], more than 64 µg/mL.
